Activity calls are given as the source filed them. The rule behind the calls is not given here.
Assays:
[1] = biological target: T1, Amine oxidase [flavin-containing] A (Homo sapiens, UniProt P21397); test: (§1) Inhibition of human recombinant microsomal MAO-A expressed in baculovirus-infected BTI-TN-5B1-4 cells assessed as inhibition of H2O2 production using p-tyramine as substrate preincubated for 15 mins followed by substrate addition by Amplex Red reagent based fluorescence analysis
T1 sequence (P21397 whole entry): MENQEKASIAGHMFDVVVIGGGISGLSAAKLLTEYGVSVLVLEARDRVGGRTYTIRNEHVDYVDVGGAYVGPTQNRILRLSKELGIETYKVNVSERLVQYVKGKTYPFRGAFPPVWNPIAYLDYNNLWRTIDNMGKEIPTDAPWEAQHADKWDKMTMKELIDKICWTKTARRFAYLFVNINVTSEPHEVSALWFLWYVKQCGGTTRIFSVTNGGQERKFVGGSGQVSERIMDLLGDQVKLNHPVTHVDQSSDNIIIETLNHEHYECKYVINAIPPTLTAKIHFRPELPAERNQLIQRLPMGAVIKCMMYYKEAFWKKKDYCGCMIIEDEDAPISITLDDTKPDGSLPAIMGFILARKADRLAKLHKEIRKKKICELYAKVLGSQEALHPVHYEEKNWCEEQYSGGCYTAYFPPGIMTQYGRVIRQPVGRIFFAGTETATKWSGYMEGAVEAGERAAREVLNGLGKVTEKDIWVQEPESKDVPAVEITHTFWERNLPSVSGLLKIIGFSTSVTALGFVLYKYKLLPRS

[2] = biological target: T2, Amine oxidase [flavin-containing] B (Homo sapiens, UniProt P27338); test: as §1, with “Time dependent inhibition” for “Inhibition of”, “MAO-B” for “MAO-A”, “preincubated with enzyme” for “preincubated”, “for 5 to” for “for”; conditions: time 5-15 min
T2 sequence (P27338 whole entry): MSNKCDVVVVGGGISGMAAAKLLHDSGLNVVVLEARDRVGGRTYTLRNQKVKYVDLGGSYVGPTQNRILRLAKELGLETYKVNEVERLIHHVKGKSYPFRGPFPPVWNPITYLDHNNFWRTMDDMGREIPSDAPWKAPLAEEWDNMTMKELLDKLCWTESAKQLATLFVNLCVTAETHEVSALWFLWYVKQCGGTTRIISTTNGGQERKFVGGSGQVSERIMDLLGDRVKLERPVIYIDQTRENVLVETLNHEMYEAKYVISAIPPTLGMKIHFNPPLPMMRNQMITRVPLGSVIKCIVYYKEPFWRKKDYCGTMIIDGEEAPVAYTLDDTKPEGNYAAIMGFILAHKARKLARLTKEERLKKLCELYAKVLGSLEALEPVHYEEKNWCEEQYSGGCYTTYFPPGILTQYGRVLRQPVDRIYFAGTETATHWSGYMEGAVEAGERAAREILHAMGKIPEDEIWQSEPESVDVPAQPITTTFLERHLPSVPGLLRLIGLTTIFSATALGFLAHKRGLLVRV

[3] = biological target: T2, Amine oxidase [flavin-containing] B; test: Inhibition of human recombinant microsomal MAO-B expressed in baculovirus-infected BTI-TN-5B1-4 cells assessed as inhibition of H2O2 production using p-tyramine as substrate preincubated for 15 mins followed by substrate addition by Amplex Red reagent based fluorescence analysis
Method in brief: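 Recombinant human MAO-A or MAO-B (insect-cell microsomes) preincubated with compound 15 min at 37 °C in 50 mM sodium phosphate, pH 7.4, 0.05% Triton X-114. Reaction started with 1 mM p-tyramine, 250 µM Amplex Red and 2 U/mL HRP (final concentrations). Resorufin fluorescence (ex 530/em 590 nm) followed for 20 min at 37 °C, duplicates. Blank-corrected residual activity; IC50 from a four-parameter Hill fit.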

HepG2 = test: Cytotoxicity against human HepG2 cells at 50 uM incubated for 48 hrs […]; type: cell-based; conditions: hepg2, 48 h
Cholinesterase [4] = biological target: T3, Cholinesterase (Homo sapiens, UniProt P06276); test: Inhibition of human BuchE using butyrylthiocholine iodide as substrate preincubated for 30 mins followed by substrate addition by Ellman's method
T3 sequence (P06276 whole entry): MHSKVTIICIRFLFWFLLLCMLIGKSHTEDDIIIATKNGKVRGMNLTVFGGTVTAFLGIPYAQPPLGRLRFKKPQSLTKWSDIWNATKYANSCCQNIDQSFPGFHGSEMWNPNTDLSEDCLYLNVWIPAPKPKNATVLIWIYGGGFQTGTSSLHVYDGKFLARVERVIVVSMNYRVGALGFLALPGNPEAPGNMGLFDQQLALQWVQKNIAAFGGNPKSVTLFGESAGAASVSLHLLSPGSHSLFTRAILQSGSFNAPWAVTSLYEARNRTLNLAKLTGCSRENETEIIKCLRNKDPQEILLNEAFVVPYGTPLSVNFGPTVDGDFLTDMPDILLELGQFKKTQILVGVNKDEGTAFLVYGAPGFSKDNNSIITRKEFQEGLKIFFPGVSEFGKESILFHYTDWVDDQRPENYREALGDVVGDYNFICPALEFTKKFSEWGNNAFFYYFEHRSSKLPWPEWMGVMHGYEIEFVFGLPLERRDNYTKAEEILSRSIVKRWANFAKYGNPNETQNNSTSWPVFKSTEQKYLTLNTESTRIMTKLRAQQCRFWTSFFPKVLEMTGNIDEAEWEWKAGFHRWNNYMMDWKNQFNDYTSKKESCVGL

SH-SY5Y [5] = test: Reduction in amyloid beta (1 to 42) aggregates in human SH-SY5Y cells at 20 uM incubated for 48 hrs by DAPI stain based immunofluorescence staining analysis; type: functional, cell-based
Method in brief: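 SH-SY5Y cells on coverslips treated for 48 h with preincubated Aβ1-42 (5 µM) in reduced-serum medium, with or without compound (20 µM). Fixed in 5% formalin, permeabilized with 0.5% Tween 20 and blocked with 3% BSA. Stained with rabbit anti-amyloid fibril LOC antibody (1:1000, 2 h) and Alexa 488 secondary (1.5 h). DAPI-mounted and imaged by confocal microscopy (63× oil).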

SH-SY5Y [6] = test: Cytotoxicity against human SH-SY5Y cells at 20 uM incubated for 48 hrs […]; type: cell-based
SH-SY5Y [7] = test: Neuroprotective activity against human SH-SY5Y cells assessed as reduction in amyloid beta(1 to 42)-induced cell death at 20 uM measured after 48 hrs by Annexin-V APC/7-AAD staining based flow cytometric analysis; type: functional
Method in brief: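 Aβ1-42 (5 µM) pre-aggregated 24 h at 37 °C in reduced-serum medium, with or without compound (20 µM). SH-SY5Y cells (2×10^4/well) treated the next day for 48 h, then washed in cold PBS and stained with 7-AAD (2 µg/mL, 10 min, room temperature). Percent 7-AAD-positive cells by flow cytometry, relative to control. At least two independent assays in duplicate; ANOVA with t-test.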

Homo sapiens = species: Homo sapiens; test: Inhibition of HFIP-pretreated human amyloid beta (1 to 42) self aggregation at 10 uM incubated for 36 to 48 hrs by thioflavin-T based fluorescence method relative to control; conditions: time 36-48 hrs
Method in brief: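 HFIP-pretreated Aβ1-42 (1.5 µM) incubated with compound (10 µM) and thioflavin-T (10 µM final) at room temperature with continuous shaking for 36–48 h. Fluorescence (ex 440/em 490 nm) read every 3 min. Percent inhibition compared with Aβ + DMSO control, run in quadruplicate. Three independent experiments, mean ± SD, one-way ANOVA with Bonferroni test.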

Acetylcholinesterase [8] = biological target: T4, Acetylcholinesterase (Homo sapiens, UniProt P22303); test: Inhibition of human AChE using acetylthiocholine iodide as substrate preincubated with enzyme for 30 mins followed by substrate addition by Ellman's method
T4 sequence (P22303 whole entry): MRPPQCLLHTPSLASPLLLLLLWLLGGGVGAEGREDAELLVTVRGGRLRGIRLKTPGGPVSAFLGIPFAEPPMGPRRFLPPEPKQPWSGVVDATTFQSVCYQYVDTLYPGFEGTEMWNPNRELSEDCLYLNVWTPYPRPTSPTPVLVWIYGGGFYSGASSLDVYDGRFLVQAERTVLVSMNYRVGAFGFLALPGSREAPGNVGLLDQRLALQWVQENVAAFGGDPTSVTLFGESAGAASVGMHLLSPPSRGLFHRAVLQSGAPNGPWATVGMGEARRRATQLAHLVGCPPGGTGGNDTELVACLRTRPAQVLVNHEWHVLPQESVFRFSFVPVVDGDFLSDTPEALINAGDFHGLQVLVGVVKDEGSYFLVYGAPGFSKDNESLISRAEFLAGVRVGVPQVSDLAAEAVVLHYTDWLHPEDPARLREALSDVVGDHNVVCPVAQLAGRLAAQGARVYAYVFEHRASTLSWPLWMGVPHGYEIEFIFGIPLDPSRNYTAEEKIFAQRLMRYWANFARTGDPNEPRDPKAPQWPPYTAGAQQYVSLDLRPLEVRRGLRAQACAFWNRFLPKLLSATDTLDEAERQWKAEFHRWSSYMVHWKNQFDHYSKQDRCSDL

Cholinesterase [9] = biological target: T3, Cholinesterase; test: Non-time dependent inhibition of human BuChE using butyrylthiocholine iodide as substrate preincubated with enzyme for 15 to 60 mins followed by substrate addition by Ellman's method; conditions: time 15-60 min
Cholinesterase [10] = biological target: T3, Cholinesterase; test: Reversible inhibition of human BuChE using butyrylthiocholine iodide as substrate preincubated with enzyme at 10XIC50 for 30 mins followed by substrate addition and measured for 5 mins by Ellman's method; conditions: time 35.0 min
Acetylcholinesterase [11] = biological target: T4, Acetylcholinesterase; test: Reversible inhibition of human AChE using acetylthiocholine iodide as substrate preincubated with enzyme at 10XIC50 for 30 mins followed by substrate addition and measured for 5 mins by Ellman's method; conditions: time 35.0 min
Acetylcholinesterase [12] = biological target: T4, Acetylcholinesterase; test: Non-time dependent inhibition of human AChE using acetylthiocholine iodide as substrate preincubated with enzyme for 15 to 60 mins followed by substrate addition by Ellman's method; conditions: time 15-60 min

C#CCN1CCC(OC(=O)Nc2ccc(C(C)C)cc2)CC1 was tested, and the IC50 [1] was greater than 100 µM, the “inhibition (INH)” value [2] was “Active” and the IC50 [3] was 0.178 µM. For the same molecule, the Activity (HepG2) was “Non-Toxic”, the IC50 (Cholinesterase [4]) was greater than 100 µM and the inhibition (SH-SY5Y [5]) was “Active”. The Activity (SH-SY5Y [6]) was “Non-Toxic”, the Activity (SH-SY5Y [7]) was “Active” and the inhibition (Homo sapiens) was 25.7%. For the same molecule, the IC50 (Acetylcholinesterase [8]) was greater than 100 µM.

O=C(Nc1ccccc1)OCC1CCN(Cc2ccccc2)CC1 was tested, and the IC50 [1] was greater than 100 µM, the “inhibition (INH)” value [2] was “Not Active” and the IC50 [3] was 26.1 µM. The inhibition (Cholinesterase [9]) was “Active”, the Activity (HepG2) was “Non-Toxic” and the IC50 (Cholinesterase [4]) was 0.555 µM. The inhibition (Cholinesterase [10]) was “Active”, the inhibition (SH-SY5Y [5]) was “inactive” and the Activity (SH-SY5Y [6]) was “Non-Toxic”. The Activity (SH-SY5Y [7]) was “Active”, the inhibition (Homo sapiens) was less than 20% and the inhibition (Acetylcholinesterase [11]) was “Active”. The inhibition (Acetylcholinesterase [12]) was “Active” and the IC50 (Acetylcholinesterase [8]) was 7.31 µM.

For O=C(Nc1ccccc1)OC1CCCN(C2Cc3ccccc3C2)C1 (stereo unspecified), the IC50 [1] was greater than 100 µM, the IC50 [3] was greater than 100 µM and the inhibition (Cholinesterase [9]) was “Active”. For the same molecule, the Activity (HepG2) was “Non-Toxic”, the IC50 (Cholinesterase [4]) was 0.0645 µM and the inhibition (Cholinesterase [10]) was “Active”. For the same molecule, the Activity (SH-SY5Y [6]) was “Non-Toxic”, the inhibition (Homo sapiens) was less than 20% and the inhibition (Acetylcholinesterase [11]) was “Active”. For the same molecule, the inhibition (Acetylcholinesterase [12]) was “Active” and the IC50 (Acetylcholinesterase [8]) was greater than 100 µM.

CC(C)c1ccc(NC(=O)OCC2CCN(Cc3ccccc3)CC2)cc1 was tested, and the IC50 [1] was greater than 100 µM, the IC50 [3] was greater than 100 µM and the inhibition (Cholinesterase [9]) was “Active”. The Activity (HepG2) was “Non-Toxic”, the IC50 (Cholinesterase [4]) was 0.809 µM and the inhibition (Cholinesterase [10]) was “Active”. For the same molecule, the Activity (SH-SY5Y [6]) was “Non-Toxic”, the inhibition (Homo sapiens) was less than 20% and the inhibition (Acetylcholinesterase [11]) was “Active”. For the same molecule, the inhibition (Acetylcholinesterase [12]) was “Active” and the IC50 (Acetylcholinesterase [8]) was 2.25 µM.
